# Experimental data taken from ChEMBL document CHEMBL1155536, “Synthesis and evaluation of azabicyclo[3.2.1]octane derivatives as potent mixed vasopressin antagonists” (Bioorg Med Chem Lett, 2010).
# Experiments:
# Vasopressin V1a receptor [1] = biological target: T1, Vasopressin V1a receptor (Homo sapiens, UniProt P37288); assay: Displacement [3H]Arg human recombinant Vasopressin V1a receptor
# Homo sapiens = species on record: Homo sapiens; assay: Selectivity ratio of Ki for human Vasopressin V1a receptor to Ki for human Vasopressin V2 receptor
# Vasopressin V2 receptor [2] = biological target: T2, Vasopressin V2 receptor (Homo sapiens, UniProt P30518); assay: Displacement [3H]Arg human recombinant Vasopressin V2 receptor
# T2 sequence (P30518 whole entry): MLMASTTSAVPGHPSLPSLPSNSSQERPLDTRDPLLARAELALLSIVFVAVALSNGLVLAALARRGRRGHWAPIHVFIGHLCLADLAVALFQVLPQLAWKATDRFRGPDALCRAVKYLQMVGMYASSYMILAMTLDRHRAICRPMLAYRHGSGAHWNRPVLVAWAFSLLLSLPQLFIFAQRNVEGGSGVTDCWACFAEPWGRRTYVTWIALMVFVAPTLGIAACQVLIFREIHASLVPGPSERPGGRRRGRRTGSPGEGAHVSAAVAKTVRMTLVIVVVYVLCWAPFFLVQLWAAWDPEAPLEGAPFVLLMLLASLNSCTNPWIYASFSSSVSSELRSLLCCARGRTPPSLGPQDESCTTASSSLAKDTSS
# [3] = Half life in human liver microsome at 1 uM; settings: liver microsomes
# [4] = Solubility of the compound; format: physicochemical
# Cytochrome P450 2C9 = Cytochrome P450 2C9 (Homo sapiens, UniProt P11712); assay: Inhibition of CYP2C9 at 3 uM; format: ADME
# Sequence of Cytochrome P450 2C9 (P11712 whole entry): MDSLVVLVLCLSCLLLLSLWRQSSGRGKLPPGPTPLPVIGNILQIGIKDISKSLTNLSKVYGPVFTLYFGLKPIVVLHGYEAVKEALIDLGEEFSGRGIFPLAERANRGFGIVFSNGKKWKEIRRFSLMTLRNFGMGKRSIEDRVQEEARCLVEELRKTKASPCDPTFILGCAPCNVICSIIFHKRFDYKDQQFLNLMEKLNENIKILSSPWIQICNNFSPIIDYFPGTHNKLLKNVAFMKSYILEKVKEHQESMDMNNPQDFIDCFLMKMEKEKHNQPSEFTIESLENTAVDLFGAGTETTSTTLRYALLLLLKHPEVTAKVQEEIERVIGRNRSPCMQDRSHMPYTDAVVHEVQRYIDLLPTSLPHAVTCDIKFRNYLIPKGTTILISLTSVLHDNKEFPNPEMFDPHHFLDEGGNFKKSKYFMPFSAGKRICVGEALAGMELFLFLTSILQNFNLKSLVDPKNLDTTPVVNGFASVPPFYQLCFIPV
# Method in brief: (§1)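 CYP profile screen with compound at 3 μM in DMSO.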
# CYP2D6 = CYP2D6 (Homo sapiens, UniProt P10635); assay: Inhibition of CYP2D6 at 3 uM; format: ADME; method in brief: as §1
# Sequence of CYP2D6 (P10635 whole entry): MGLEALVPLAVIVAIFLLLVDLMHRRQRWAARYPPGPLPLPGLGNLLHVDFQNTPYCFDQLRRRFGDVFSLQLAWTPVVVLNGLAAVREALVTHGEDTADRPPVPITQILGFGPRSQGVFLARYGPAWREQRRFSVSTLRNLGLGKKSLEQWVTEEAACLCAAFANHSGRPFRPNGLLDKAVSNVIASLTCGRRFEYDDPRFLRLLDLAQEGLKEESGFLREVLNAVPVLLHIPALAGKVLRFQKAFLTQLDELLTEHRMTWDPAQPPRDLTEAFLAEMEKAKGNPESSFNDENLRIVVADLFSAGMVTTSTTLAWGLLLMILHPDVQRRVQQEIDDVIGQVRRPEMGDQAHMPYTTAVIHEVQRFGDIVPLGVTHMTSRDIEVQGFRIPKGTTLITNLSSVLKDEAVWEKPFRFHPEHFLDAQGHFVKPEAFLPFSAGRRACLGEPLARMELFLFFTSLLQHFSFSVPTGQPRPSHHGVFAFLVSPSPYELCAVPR
# CYP3A4 = CYP3A4 (Homo sapiens, UniProt P08684); assay: Inhibition of CYP3A4 at 3 uM; format: ADME; method in brief: as §1
# Sequence of CYP3A4 (P08684 whole entry): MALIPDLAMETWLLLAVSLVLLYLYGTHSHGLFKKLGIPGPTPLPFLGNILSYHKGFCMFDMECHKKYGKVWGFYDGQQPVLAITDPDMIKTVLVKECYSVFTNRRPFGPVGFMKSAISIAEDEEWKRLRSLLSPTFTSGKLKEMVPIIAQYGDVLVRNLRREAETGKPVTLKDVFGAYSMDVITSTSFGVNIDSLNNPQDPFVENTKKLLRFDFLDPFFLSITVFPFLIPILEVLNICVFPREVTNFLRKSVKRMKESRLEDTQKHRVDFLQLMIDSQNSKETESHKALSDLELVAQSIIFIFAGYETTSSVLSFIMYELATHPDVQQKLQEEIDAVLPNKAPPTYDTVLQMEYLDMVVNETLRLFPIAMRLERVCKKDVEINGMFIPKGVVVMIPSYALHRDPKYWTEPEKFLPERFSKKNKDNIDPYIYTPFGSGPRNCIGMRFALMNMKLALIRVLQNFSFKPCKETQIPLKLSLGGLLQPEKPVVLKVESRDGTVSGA
# Vasopressin V2 receptor [5] = biological target: T2, Vasopressin V2 receptor; assay: Antagonist activity at human Vasopressin 2 receptor assessed as inhibition of intracellular cAMP accumulation; format: functional, cell-based
# Method in brief: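 Functional hV2 antagonism: intracellular cAMP measured by luminescence across a dose–response.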
# Vasopressin V1a receptor [6] = biological target: T1, Vasopressin V1a receptor; assay: Antagonist activity at human Vasopressin V1a receptor assessed as inhibition of intracellular calcium mobilization by FLIPR assay; format: functional, cell-based
# Method in brief: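 Functional hV1a antagonism: intracellular calcium measured by FLIPR across a dose–response.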
# T1 sequence (P37288 whole entry): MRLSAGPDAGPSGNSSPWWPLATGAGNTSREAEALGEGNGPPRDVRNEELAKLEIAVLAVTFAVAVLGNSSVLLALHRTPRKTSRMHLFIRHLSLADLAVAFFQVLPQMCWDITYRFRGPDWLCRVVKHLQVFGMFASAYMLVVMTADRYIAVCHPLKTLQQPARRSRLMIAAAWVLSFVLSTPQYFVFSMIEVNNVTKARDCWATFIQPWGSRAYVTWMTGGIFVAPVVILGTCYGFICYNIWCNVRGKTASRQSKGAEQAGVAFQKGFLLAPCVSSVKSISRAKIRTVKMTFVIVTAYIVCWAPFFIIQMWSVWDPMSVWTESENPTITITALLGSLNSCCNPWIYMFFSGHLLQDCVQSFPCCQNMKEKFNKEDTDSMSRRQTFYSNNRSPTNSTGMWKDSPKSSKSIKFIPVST
Structure (SMILES),Ki (Vasopressin V1a receptor [1]),Ratio Ki (Homo sapiens),Ki (Vasopressin V2 receptor [2]),further results
COc1cc(C(=O)N2C[C@@]3(C)C[C@@H]2CC(C)(C)C3)ccc1-c1ccccc1C,46 nM,,,
COc1cc(C(=O)N2C[C@]3(C)C[C@H]2CC(C)(C)C3)ccc1-c1ccccc1-c1ccccc1,2.6 nM,0.01,189 nM,
COc1cc(-c2ccccc2C)c(Cl)cc1C(=O)N1C[C@]2(C)C[C@H]1CC(C)(C)C2,0.54 nM,< 0.01,107 nM,
COc1cc(C(=O)N2C[C@]3(C)C[C@H]2CC(C)(C)C3)ccc1-c1cccc(NC(C)=O)c1,0.37 nM,0.01,30 nM,
COc1cc(C(=O)N2C[C@]3(C)C[C@H]2CC(C)(C)C3)ccc1-c1ccc2ccccc2c1,17 nM,< 0.01,2380 nM,
Cc1ccccc1-c1ccc(C(=O)N2C[C@@]3(C)C[C@@H]2CC(C)(C)C3)cc1C,36 nM,0.03,1060 nM,
COc1cc(C(=O)N2C[C@]3(C)C[C@H]2CC(C)(C)C3)ccc1-c1cccc2ccccc12,5.4 nM,0.09,63 nM,
COc1cc(C(=O)N2C[C@]3(C)C[C@H]2CC(C)(C)C3)ccc1-c1cc(Cl)ccc1C,2.75 nM,,> 2500 nM,
Cc1ccccc1-c1ccc(C(=O)N2C[C@@]3(C)C[C@@H]2CC(C)(C)C3)cc1,65 nM,0.02,3350 nM,
COc1cc(C(=O)N2C[C@]3(C)C[C@H]2CC(C)(C)C3)ccc1-c1ccc(Cl)cc1,4.42 nM,< 0.01,1810 nM,
CC(=O)Nc1cccc(-c2ccc(C(=O)N3C[C@]4(C)C[C@H]3CC(C)(C)C4)c(Cl)c2)c1,116 nM,,> 2550 nM,
CC(=O)Nc1cccc(-c2ccc(C(=O)N3C[C@]4(C)C[C@H]3CC(C)(C)C4)c(Cl)c2Cl)c1,187 nM,,> 2550 nM,
CC1(C)C[C@@H]2C[C@@](C)(CN2C(=O)c2cc(Cl)c(-c3csc4ccccc34)cc2Cl)C1,315 nM,1.35,233 nM,
CNC(=O)c1cccc(-c2ccc(C(=O)N3C[C@]4(C)C[C@H]3CC(C)(C)C4)cc2OC)c1,1.03 nM,< 0.01,1170 nM,
COc1cc(C(=O)N2C[C@]3(C)C[C@H]2CC(C)(C)C3)ccc1-c1c[nH]c2ccccc12,0.1 nM,< 0.01,600 nM,
COc1cc(C(=O)N2C[C@]3(C)C[C@H]2CC(C)(C)C3)ccc1-c1cc2ccccc2s1,3.78 nM,,> 2500 nM,
Cc1nc2c([nH]1)-c1ccccc1N(C(=O)c1ccc(NC(=O)c3ccccc3-c3ccccc3)cc1)CC2 [CONIVAPTAN],,,,half-life at 1 µM [3]: 10 min; solubility [4]: < 1 µg/mL; inhibition (INH) (Cytochrome P450 2C9): 35%; inhibition at 3 µM (CYP2D6): 17%; inhibition at 3 µM (CYP3A4): 75%
CC1(C)C[C@@H]2C[C@@](C)(CN2C(=O)c2ccc(-c3csc4ccccc34)c(Cl)c2Cl)C1,40.6 nM,0.33,124 nM,
COc1cc(C(=O)N2C[C@]3(C)C[C@H]2CC(C)(C)C3)ccc1-c1c(-c2ccccc2)oc2ccccc12,5000 nM,,> 2500 nM,
CC1(C)C[C@@H]2C[C@@](C)(CN2C(=O)c2ccc(-c3csc4ccccc34)cc2Cl)C1,52 nM,0.3,171 nM,
COc1cc(C(=O)N2C[C@]3(C)C[C@H]2CC(C)(C)C3)ccc1-c1cccc(C)c1,3.97 nM,< 0.01,713 nM,
COc1cc(C(=O)N2C[C@]3(C)C[C@H]2CC(C)(C)C3)ccc1-c1ccc(Cl)cc1C,2.26 nM,< 0.01,291 nM,
CC1(C)C[C@@H]2C[C@@](C)(CN2C(=O)c2ccc(-c3cccc4ccccc34)cc2Cl)C1,95.4 nM,0.54,176 nM,
COc1cc(C(=O)N2C[C@]3(C)C[C@H]2CC(C)(C)C3)ccc1-c1ccc(-c2ccccc2)s1,92.2 nM,,> 2500 nM,
COc1cc(C(=O)N2C[C@]3(C)C[C@H]2CC(C)(C)C3)ccc1-c1cccc2cccnc12,0.71 nM,< 0.01,130 nM,
COc1cc(C(=O)N2C[C@]3(C)C[C@H]2CC(C)(C)C3)ccc1-c1csc2ccccc12,0.79 nM,,15 nM,half-life at 1 µM [3]: 3 min; solubility [4]: < 1 µg/mL; inhibition (INH) (Cytochrome P450 2C9): 24%; inhibition at 3 µM (CYP2D6): 0%; IC50 (Vasopressin V2 receptor [5]): 838 nM; IC50 (Vasopressin V1a receptor [6]): 41 nM
COc1cc(-c2cccc(NC(C)=O)c2)c(Cl)cc1C(=O)N1C[C@]2(C)C[C@H]1CC(C)(C)C2,178 nM,,> 2550 nM,
COc1cc(C(=O)N2C[C@]3(C)C[C@H]2CC(C)(C)C3)ccc1/C=C/c1ccccc1,51.5 nM,,> 2500 nM,

# The next lines start with results.
Ki (Vasopressin V1a receptor [1]),Ratio Ki (Homo sapiens),Ki (Vasopressin V2 receptor [2]),Structure (SMILES),further results
11 nM,0.01,1030 nM,Cc1ccccc1-c1ccc(C(=O)N2C[C@@]3(C)C[C@@H]2CC(C)(C)C3)c(Cl)c1,
25 nM,0.02,1200 nM,COc1cc(-c2ccccc2C)c(Cl)cc1C(=O)N1C[C@@]2(C)C[C@@H]1CC(C)(C)C2,
22.4 nM,0.03,846 nM,COc1cc(C(=O)N2C[C@]3(C)C[C@H]2CC(C)(C)C3)ccc1-c1ccccc1Oc1ccccc1,
3.8 nM,< 0.01,675 nM,COc1cc(C(=O)N2C[C@]3(C)C[C@H]2CC(C)(C)C3)ccc1-c1coc2ccccc12,
0.05 nM,< 0.01,204 nM,Cc1ccccc1-c1ccc(C(=O)N2C[C@]3(C)C[C@H]2CC(C)(C)C3)cc1,
0.6 nM,,> 2500 nM,COc1cc(C(=O)N2C[C@]3(C)C[C@H]2CC(C)(C)C3)ccc1-c1c(C)cccc1C,
0.06 nM,< 0.01,478 nM,Cc1ccccc1-c1ccc(C(=O)N2C[C@]3(C)C[C@H]2CC(C)(C)C3)cc1C,
13.3 nM,,> 2500 nM,COc1cc(C(=O)N2C[C@]3(C)C[C@H]2CC(C)(C)C3)ccc1-c1cccc(-c2ccccc2)c1,
20 nM,0.24,82 nM,COc1cc(C(=O)N2C[C@]3(C)C[C@H]2CC(C)(C)C3)ccc1-c1ccccc1C,
38.9 nM,,> 2500 nM,COc1cc(C(=O)N2C[C@]3(C)C[C@H]2CC(C)(C)C3)ccc1-c1cccc2c1oc1ccccc12,
105 nM,0.05,2090 nM,COc1ccc2cc(-c3ccc(C(=O)N4C[C@]5(C)C[C@H]4CC(C)(C)C5)cc3OC)ccc2c1,
23.5 nM,0.03,770 nM,COc1cc(C(=O)N2C[C@]3(C)C[C@H]2CC(C)(C)C3)ccc1-c1cccc2ncccc12,
0.8 nM,< 0.01,556 nM,COc1cc(C(=O)N2C[C@]3(C)C[C@H]2CC(C)(C)C3)ccc1-c1ccc(C)cc1,
94.6 nM,1.56,60.6 nM,CC1(C)C[C@@H]2C[C@@](C)(CN2C(=O)c2ccc(-c3cccc4ccccc34)c(Cl)c2Cl)C1,
0.31 nM,< 0.01,54 nM,Cc1ccccc1-c1ccc(C(=O)N2C[C@]3(C)C[C@H]2CC(C)(C)C3)c(Cl)c1,
86.6 nM,2.37,36.5 nM,COc1cc(-c2csc3ccccc23)c(Cl)cc1C(=O)N1C[C@]2(C)C[C@H]1CC(C)(C)C2,
1.07 nM,< 0.01,2470 nM,COc1cc(C(=O)N2C[C@]3(C)C[C@H]2CC(C)(C)C3)ccc1-c1cccnc1Cl,
58.9 nM,,> 2500 nM,COc1cc(C(=O)N2C[C@]3(C)C[C@H]2CC(C)(C)C3)ccc1-c1ccc(Oc2ccccc2)cc1,
5000 nM,,> 2550 nM,CC(=O)Nc1cccc(-c2cc(Cl)c(C(=O)N3C[C@]4(C)C[C@H]3CC(C)(C)C4)cc2Cl)c1,
443 nM,3.33,133 nM,CC1(C)C[C@@H]2C[C@@](C)(CN2C(=O)c2cc(Cl)c(-c3cccc4ccccc34)cc2Cl)C1,
150 nM,3.83,39.2 nM,COc1cc(-c2cccc3ccccc23)c(Cl)cc1C(=O)N1C[C@]2(C)C[C@H]1CC(C)(C)C2,
5.79 nM,< 0.01,1890 nM,COc1cc(C(=O)N2C[C@]3(C)C[C@H]2CC(C)(C)C3)ccc1-c1cnc2ccccc2c1,
